Positions of bridges follow the written chain, without caps; N, C: chain ends. Non-standard residues stand in square brackets, D forms with d. Residues, ends and D or L forms follow the SMILES beside them. Nle = CCCC[C@H](N)C(=O)O; Aib = CC(C)(N)C(=O)O
Experiments:
[1] = Binding affinity to VEGF (unknown origin) by microscale thermophoresis assay; set-up: species or system Homo sapiens
How it was run: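 Microscale thermophoresis with fluorescently labeled VEGF-RED (initial concentration 12 nM), read on a Monolith NT.115 Pico. Peptide and VEGF were measured immediately after mixing, with no incubation. KD derived from the thermophoresis signal.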

[2] = Inhibition of VEGF-mediated in human HUVEC cell proliferation incubated for 48 hrs by MTT assay
How it was run: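 HUVECs seeded at 25,000/well in medium with 0.5 ng/mL VEGF165 for 48 h, then starved 24 h without VEGF or FBS. Peptide (4, 20, 100, 500 µM) premixed with 50 ng/mL VEGF165 for 2 h at 37°C, then added to cells for 48 h. MTT read-out as percent of no-peptide control OD, fitted to IC50; mean ± SD, n = 3.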

[3] = Stability in porcine vitreous assessed as increase in life time measured at 10 uM after 10 days by UPLC-MS/MS analysis; format: ADME, tissue-based, Sus scrofa, Vitreous humor; conditions: pig, 240 h, time 10 day
How it was run: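 Peptide at 10 µM incubated at 37°C in porcine vitreous containing 1% penicillin/streptomycin, one separate tube per time point. Remaining parent peptide quantified by UPLC-MS/MS at each time point.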

[4] = Binding affinity to VEGF (unknown origin) incubated for 30 mins by microscale thermophoresis assay; set-up: species or system Homo sapiens
How it was run: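 Fluorescently labeled VEGF-RED (initial concentration 12 nM) mixed with peptide and incubated 30 min to reach complex equilibrium before microscale thermophoresis on a Monolith NT.115 Pico. KD obtained from the thermophoresis signal.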

ARPE-19 = experiment: Cytotoxicity against human ARPE-19 cells assessed as cell viability up to 20 uM measured after 5 hrs by MTT assay; format: cell-based; conditions: arpe-19, 5 h
How it was run: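 ARPE-19 cells seeded at 20,000/well and grown overnight, then washed. Exposed 5 h at 37°C, 7% CO2 to peptide at 0.01–100 µM in complete medium. Medium replaced, cells grown a further 24 h. MTT 4 h at 37°C, formazan dissolved in 10% SDS/0.01 M HCl overnight, A570 read. Viability relative to untreated cells; poly-L-lysine-treated cells as control.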

Question: Which Kd [1] does the source give for CCCC[C@@H]1NC(=O)[C@H](C(C)C)NC(=O)[C@H](Cc2c[nH]cn2)NC(=O)[C@H]([C@@H](C)CC)NC(=O)[C@H](CC(=O)O)NC(=O)[C@@H](N)CSSC[C@@H](C(=O)N[C@@H](Cc2ccccc2)C(=O)N[C@@H](CCC(=O)O)C(=O)N[C@@H](CCCNC(=N)N)C(=O)N[C@@H](CC(C)C)C(=O)O)NC(=O)[C@H](CCC(=O)O)NC(=O)[C@H](Cc2c[nH]c3ccccc23)NC(=O)[C@H](CCC(=O)O)NC(=O)[C@H](Cc2c[nH]c3ccccc23)NC1=O here?
Answer: The Kd was 9.97 µM.

Question: And the IC50 [2]?
Answer: The IC50 was 12 µM.

Question: What does the source list for CCCC[C@@H]1NC(=O)[C@H](C(C)C)NC(=O)[C@H](Cc2c[nH]cn2)NC(=O)[C@H]([C@@H](C)CC)NC(=O)[C@H](CC(=O)O)NC(=O)[C@@H](NC(=O)[C@H](CC(N)=O)NC(=O)[C@@H]2CCCN2C(=O)C(C)(C)NC(=O)[C@@H](N)C(C)C)CSSC[C@@H](C(=O)N[C@@H](Cc2ccccc2)C(=O)N[C@@H](CCC(=O)O)C(=O)N[C@@H](CCCNC(=N)N)C(=O)N[C@@H](CC(C)C)C(=O)O)NC(=O)[C@H](CCC(=O)O)NC(=O)[C@H](Cc2c[nH]c3ccccc23)NC(=O)[C@H](CCC(=O)O)NC(=O)[C@H](Cc2c[nH]c3ccccc23)NC1=O?
Answer: Stability [3]: Stable; Kd [1]: 2.97 µM; Kd [4]: 0.004 µM; IC50 [2]: 10 µM

Question: What does the source list for CCCC[C@@H]1NC(=O)[C@H](C(C)C)NC(=O)[C@H](Cc2c[nH]cn2)NC(=O)[C@H]([C@@H](C)CC)NC(=O)[C@H](CC(=O)O)NC(=O)[C@@H](NC(=O)[C@H](CC(N)=O)NC(=O)[C@@H](N)C(C)C)CSSC[C@@H](C(=O)N[C@@H](Cc2ccccc2)C(=O)N[C@@H](CCC(=O)O)C(=O)N[C@@H](CCCNC(=N)N)C(=O)N[C@@H](CC(C)C)C(=O)O)NC(=O)[C@H](CCC(=O)O)NC(=O)[C@H](Cc2c[nH]c3ccccc23)NC(=O)[C@H](CCC(=O)O)NC(=O)[C@H](Cc2c[nH]c3ccccc23)NC1=O?
Answer: Kd [1]: 1.94 µM; IC50 [2]: 4 µM

Question: With CCCC[C@@H]1NC(=O)[C@H](C(C)C)NC(=O)[C@H](Cc2c[nH]cn2)NC(=O)[C@H]([C@@H](C)CC)NC(=O)[C@H](CC(=O)O)NC(=O)[C@@H](NC(=O)[C@H](CCCCN)NC(=O)[C@H](CCCCN)NC(=O)C(C)(C)NC(=O)[C@@H](N)CCCCN)CSSC[C@@H](C(=O)N[C@@H](Cc2ccccc2)C(=O)N[C@@H](CCC(=O)O)C(=O)N[C@@H](CCCNC(=N)N)C(=O)N[C@@H](CC(C)C)C(=O)O)NC(=O)[C@H](CCC(=O)O)NC(=O)[C@H](Cc2c[nH]c3ccccc23)NC(=O)[C@H](CCC(=O)O)NC(=O)[C@H](Cc2c[nH]c3ccccc23)NC1=O as the compound, how does the Stability [3] read?
Answer: The Stability was “Stable”.

Question: What about the Kd [1] of the same compound?
Answer: Its Kd is 0.54 µM.

Question: What about the Kd [4] of the same compound?
Answer: Its Kd is 3 µM.

Question: And the IC50 [2]?
Answer: The IC50 was 6 µM.

Question: For CCCC[C@@H]1NC(=O)[C@H](C(C)C)NC(=O)[C@H](Cc2c[nH]cn2)NC(=O)[C@H]([C@@H](C)CC)NC(=O)[C@H](CC(=O)O)NC(=O)[C@@H](NC(=O)[C@H](CC(N)=O)NC(=O)[C@@H]2CCCN2C(=O)[C@H](CCC(=O)O)NC(=O)[C@@H](N)C(C)C)CSSC[C@@H](C(=O)N[C@@H](Cc2ccccc2)C(=O)N[C@@H](CCC(=O)O)C(=O)N[C@@H](CCCNC(=N)N)C(=O)N[C@@H](CC(C)C)C(=O)O)NC(=O)[C@H](CCC(=O)O)NC(=O)[C@H](Cc2c[nH]c3ccccc23)NC(=O)C(C)(C)NC(=O)[C@H](Cc2c[nH]c3ccccc23)NC1=O (H-VEPNCDIHV[Nle]W[Aib]WECFERL-OH; disulfide 5-15), which Stability [3] is on record?
Answer: Its Stability is “Unstable”.

Question: What about the Kd [1] of the same compound?
Answer: The Kd was 0.94 µM.

Question: What about the Kd [4] of the same compound?
Answer: Its Kd is 0.15 µM.

Question: And the IC50 [2]?
Answer: The IC50 was 3.5 µM.

Question: For CCCC[C@@H]1NC(=O)[C@H](C(C)C)NC(=O)C(C)(C)NC(=O)[C@H]([C@@H](C)CC)NC(=O)[C@H](CC(=O)O)NC(=O)[C@@H](NC(=O)[C@H](CC(N)=O)NC(=O)[C@@H]2CCCN2C(=O)[C@H](CCC(=O)O)NC(=O)[C@@H](N)C(C)C)CSSC[C@@H](C(=O)N[C@@H](Cc2ccccc2)C(=O)N[C@@H](CCC(=O)O)C(=O)N[C@@H](CCCNC(=N)N)C(=O)N[C@@H](CC(C)C)C(=O)O)NC(=O)[C@H](CCC(=O)O)NC(=O)[C@H](Cc2c[nH]c3ccccc23)NC(=O)[C@H](CCC(=O)O)NC(=O)[C@H](Cc2c[nH]c3ccccc23)NC1=O, which Stability [3] is on record?
Answer: The Stability was “Stable”.

Question: And the Kd [1]?
Answer: The Kd was 11.8 µM.

Question: What about the IC50 [2] of the same compound?
Answer: The IC50 was 50 µM.

Question: For CCCC[C@@H]1NC(=O)[C@H](C(C)C)NC(=O)[C@H](Cc2c[nH]cn2)NC(=O)[C@H]([C@@H](C)CC)NC(=O)[C@H](CC(=O)O)NC(=O)[C@@H](NC(=O)[C@H](CC(N)=O)NC(=O)[C@@H]2CCCN2C(=O)[C@H](CCC(=O)O)NC(=O)[C@@H](N)C(C)C)CSSC[C@@H](C(=O)N[C@@H](Cc2ccccc2)C(=O)N[C@@H](CCC(=O)O)C(=O)N[C@@H](CCCNC(=N)N)C(=O)N[C@@H](CC(C)C)C(=O)O)NC(=O)[C@H](CCC(=O)O)NC(=O)[C@H](Cc2c[nH]c3ccccc23)NC(=O)[C@H](CCC(=O)O)NC(=O)[C@H](Cc2c[nH]c3ccccc23)NC1=O, which Activity (ARPE-19) is on record?
Answer: Its Activity is “Non-Toxic”.

Question: And the Kd [1]?
Answer: Its Kd is 3.87 µM.

Question: And the Kd [4]?
Answer: Its Kd is 0.3 µM.

Question: What about the IC50 [2] of the same compound?
Answer: The IC50 was 20 µM.

Reference: ChEMBL document CHEMBL5029151, “Conformationally Constrained Peptides with High Affinity to the Vascular Endothelial Growth Factor” (J Med Chem, 2021)
